How the values were obtained:
human TRPV1 = human TRPV1 (Homo sapiens, UniProt Q8NER1); assay: 45Ca2+ uptake assay, antagonism of capsaicin; assay type: cell-based
ICR mice = assay: Formalin test; assay type: in vivo, mouse; conditions: 40 mg/kg i.p., formalin assay phase 2
In short: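 Male ICR mice (20-25 g, groups of 6-8) were housed at 22 ± 2 °C and 50 ± 5% humidity and acclimated to the chamber for at least 5 min. Test compound was given i.p. 30 min before 20 μL of 2% formalin in 0.9% saline was injected into the dorsal right hindpaw. Licking/biting time (s) was summed per 5-min block over 30 min: early phase 0-5 min, late phase 20-30 min.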

mu-opioid receptor (MOR) = mu-opioid receptor (MOR) (Homo sapiens, UniProt P35372); assay: MOR binding competition assay with [3H]DAMGO; conditions: MOR binding Ki relative to morphine
Sequence of mu-opioid receptor (MOR) (P35372 whole entry, species assumed): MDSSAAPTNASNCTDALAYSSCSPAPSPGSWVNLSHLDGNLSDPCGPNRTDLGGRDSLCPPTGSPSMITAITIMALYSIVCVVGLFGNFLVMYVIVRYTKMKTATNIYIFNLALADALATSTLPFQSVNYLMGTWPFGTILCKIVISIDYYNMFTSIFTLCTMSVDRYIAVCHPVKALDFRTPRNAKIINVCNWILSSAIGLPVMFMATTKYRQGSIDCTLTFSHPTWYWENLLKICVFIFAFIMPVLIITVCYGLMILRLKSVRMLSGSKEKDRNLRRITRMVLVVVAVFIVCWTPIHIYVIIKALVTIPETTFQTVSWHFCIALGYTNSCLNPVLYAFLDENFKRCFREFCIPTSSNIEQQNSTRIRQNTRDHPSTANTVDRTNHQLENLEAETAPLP

Sequence of human TRPV1 (Q8NER1 whole entry): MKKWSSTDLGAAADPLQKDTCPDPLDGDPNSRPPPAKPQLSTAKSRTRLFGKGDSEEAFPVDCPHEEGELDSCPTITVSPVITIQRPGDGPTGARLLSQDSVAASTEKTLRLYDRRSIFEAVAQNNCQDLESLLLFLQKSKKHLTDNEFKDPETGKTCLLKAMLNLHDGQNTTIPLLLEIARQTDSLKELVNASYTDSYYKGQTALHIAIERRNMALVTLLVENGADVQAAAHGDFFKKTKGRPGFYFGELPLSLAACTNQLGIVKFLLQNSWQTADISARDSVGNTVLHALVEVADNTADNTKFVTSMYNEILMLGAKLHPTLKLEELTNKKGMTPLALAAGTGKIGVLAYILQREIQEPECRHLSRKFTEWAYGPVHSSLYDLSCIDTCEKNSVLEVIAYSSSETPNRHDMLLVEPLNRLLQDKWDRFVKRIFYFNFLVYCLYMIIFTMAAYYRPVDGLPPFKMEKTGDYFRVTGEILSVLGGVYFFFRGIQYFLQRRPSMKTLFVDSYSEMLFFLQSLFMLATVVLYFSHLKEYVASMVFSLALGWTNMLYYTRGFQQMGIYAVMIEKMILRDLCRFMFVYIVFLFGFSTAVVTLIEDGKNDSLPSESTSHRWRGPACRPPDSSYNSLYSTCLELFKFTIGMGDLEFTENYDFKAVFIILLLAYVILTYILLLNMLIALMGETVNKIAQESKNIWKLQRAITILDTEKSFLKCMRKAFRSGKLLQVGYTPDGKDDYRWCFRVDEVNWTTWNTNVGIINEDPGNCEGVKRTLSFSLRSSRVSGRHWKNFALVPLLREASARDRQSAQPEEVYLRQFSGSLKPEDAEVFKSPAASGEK

CN(C)C1(Cc2ccccc2)CCN(c2cc(C(F)(F)F)ccc2CNC(=O)Nc2ccc(CO)c(F)c2)CC1 [compound 23, 1-(2-(4-Benzyl-4-(dimethylamino)piperidin-1-yl)-4-(trifluoromethyl)benzyl)-3-(3-fluoro-4-(hydroxymethyl)phenyl)urea]
Ki (human TRPV1): 81 nM

CC(C(=O)NCc1ccc(C(F)(F)F)cc1N1CCC(Cc2ccccc2)(N(C)C)CC1)c1ccc(NS(C)(=O)=O)c(F)c1 (centres unmarked) [compound 11, N-(2-(4-Benzyl-4-(dimethylamino)piperidin-1-yl)-4-(trifluoromethyl)benzyl)-2-(3-fluoro-4-(methylsulfonamido)phenyl)propanamide]
Ki (human TRPV1): 8.2 nM

CN(C)C1(Cc2ccccc2)CCN(c2cc(C(F)(F)F)ccc2CNC(=O)Nc2ccc3cnccc3c2)CC1 [compound 46, 1-(2-(4-Benzyl-4-(dimethylamino)piperidin-1-yl)-4-(trifluoromethyl)benzyl)-3-(isoquinolin-6-yl)urea]
Ki (human TRPV1): 156 nM

CN(C)C1(Cc2ccccc2)CCN(c2cc(C(F)(F)F)ccc2CNC(=O)Nc2cccc3[nH]c(=O)ccc23)CC1 [compound 35, 1-(2-(4-Benzyl-4-(dimethylamino)piperidin-1-yl)-4-(trifluoromethyl)benzyl)-3-(2-oxo-1,2-dihydroquinolin-5-yl)urea]
Ki (human TRPV1): 30.6 nM

CN(C)C1(Cc2ccccc2)CCN(c2cc(C(F)(F)F)ccc2CNC(=O)NCc2ccc(NS(C)(=O)=O)c(F)c2)CC1 [compound 17, N-(4-((3-(2-(4-Benzyl-4-(dimethylamino)piperidin-1-yl)-4-(trifluoromethyl)benzyl)-ureido)-methyl)-2-fluorophenyl)methanesulfonamide]
Ki (human TRPV1): 85.9 nM

CN(C)C1(Cc2ccccc2)CCN(c2cc(C(F)(F)F)ccc2CNC(=O)Nc2ccc3ccncc3c2)CC1 [compound 45, 1-(2-(4-Benzyl-4-(dimethylamino)piperidin-1-yl)-4-(trifluoromethyl)benzyl)-3-(isoquinolin-7-yl)urea]
Ki (human TRPV1): 56.1 nM

CN(C)C1(Cc2ccccc2)CCN(c2cc(C(F)(F)F)ccc2CNC(=O)Nc2cccc3ccncc23)CC1 [compound 47, 1-(2-(4-Benzyl-4-(dimethylamino)piperidin-1-yl)-4-(trifluoromethyl)benzyl)-3-(isoquinolin-8-yl)urea]
Ki (human TRPV1): 18.7 nM

CN(C)C1(Cc2ccccc2)CCN(c2cc(C(F)(F)F)ccc2CNC(=O)Nc2ccc(CNS(C)(=O)=O)c(F)c2)CC1 [compound 15, N-(4-(3-(2-(4-Benzyl-4-(dimethylamino)piperidin-1-yl)-4-(trifluoromethyl)benzyl)-ureido)-2-fluorobenzyl)methanesulfonamide]
Ki (human TRPV1): 25 nM

CC1CCN(c2nc(C(F)(F)F)ccc2CNC(=O)[C@@H](C)c2ccc(NS(C)(=O)=O)c(F)c2)CC1 [compound 1, reference compound]
Ki (human TRPV1): 2.22 nM

CN(C)C1(Cc2ccccc2)CCN(c2cc(C(F)(F)F)ccc2CNC(=O)Nc2ccc3cccnc3c2)CC1 [compound 44, 1-(2-(4-Benzyl-4-(dimethylamino)piperidin-1-yl)-4-(trifluoromethyl)benzyl)-3-(quinolin-7-yl)urea]
Ki (human TRPV1): 42 nM

CN(C)C1(Cc2ccccc2)CCN(c2cc(C(F)(F)F)ccc2CNC(=O)Nc2ccc3c(c2)OCC3)CC1 [compound 33, 1-(2-(4-Benzyl-4-(dimethylamino)piperidin-1-yl)-4-(trifluoromethyl)benzyl)-3-(2,3-dihydrobenzofuran-6-yl)urea]
Ki (human TRPV1): 31.3 nM

CN(C)C1(Cc2ccccc2)CCN(c2cc(C(F)(F)F)ccc2CNC(=O)Nc2cccc3ncccc23)CC1 [compound 49, 1-(2-(4-Benzyl-4-(dimethylamino)piperidin-1-yl)-4-(trifluoromethyl)benzyl)-3-(quinolin-5-yl)urea]
inhibition of pain behavior in phase 2 (ICR mice): completely | fold less potent than morphine (MOR Ki) (mu-opioid receptor (MOR)): 5 fold

CN(C)C1(Cc2ccccc2)CCN(c2cc(C(F)(F)F)ccc2CNC(=O)Nc2cccc3cnccc23)CC1 [compound 48, 1-(2-(4-Benzyl-4-(dimethylamino)piperidin-1-yl)-4-(trifluoromethyl)benzyl)-3-(isoquinolin-5-yl)urea]
Ki (human TRPV1): 8.8 nM

From publication PMC6815263 (European journal of medicinal chemistry, 2019)
